{"source": "ChEMBL document CHEMBL1121495", "about": "“Anticandidal activity of pyrimidine-peptide conjugates” (J Med Chem, 1980)", "data": [{"tested_on": "Candida albicans", "experiment": "Compound was evaluated for inhibition of transport of trimethionine in Candida albicans WD 18-4", "assay_type": "functional", "design": "concentration or dose not given beside the values", "method_in_brief": "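Initial uptake rate of radiolabeled (Met)3 into C. albicans WD 18-4 cells grown 6-8 h at 37 °C with aeration. Washed cells (1.4 mg dry wt/mL) preincubated 10 min at 37 °C, mixed with reaction mix of 2% glucose, citrate-phosphate buffer pH 3.5 (0.012 M) and (Met)3 6.06 x 10^-5 M. Samples filtered at intervals, washed, scintillation counted. Competitor included at 10-fold molar excess over (Met)3.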", "units": {"Inhibition": "%"}, "values": [{"smiles": "COC(=O)[C@H](CCSC)NC(=O)[C@H](CCSC)NC(=O)c1cc(O)nc(O)n1", "Inhibition": 0}, {"smiles": "CC(C)C[C@H](NC(=O)[C@H](CC(C)C)NC(=O)c1nc(O)nc(O)c1F)C(=O)O", "Inhibition": 40}, {"smiles": "CC(C)C[C@H](NC(=O)c1nc(O)nc(O)c1F)C(=O)O", "Inhibition": 0}, {"smiles": "O=C(O)CNC(=O)CNC(=O)c1cc(O)nc(O)n1", "Inhibition": 0}, {"smiles": "CC(C)CC(NC(=O)C(CC(C)C)NC(=O)c1cc(O)nc(O)n1)C(=O)O", "note": "(stereo not given)", "Inhibition": 67}]}]}
